Laboratory results published in ChEMBL document CHEMBL1127319, “CNAD: a potent and specific inhibitor of alcohol dehydrogenase” (J Med Chem, 1994).
One block for each compound: values may come before it.

What was measured:
[1] = Michaelis-Menten constant against mammalian malate dehydrogenase (MDH)
How it was run: (§1)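 NAD is varied and the A340 increase from NADH formation is monitored (ε 6.22 mM-1 cm-1). Buffers differ by enzyme: ADH in 0.1 M phosphate, pH 8.0, with ethanol 1.2 mM; GDH in 0.1 M phosphate, pH 7.0, with 10 μM EDTA; LDH and MDH in 0.05 M Tris-HCl, pH 9.0. At least duplicate.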

[2] = test system: NC(=O)c1ccc[n+]([C@@H]2O[C@H](COP(=O)([O-])OP(=O)(O)OC[C@H]3O[C@@H](n4cnc5c(N)ncnc54)[C@H](O)[C@@H]3O)[C@@H](O)[C@H]2O)c1; assay: Michaelis-Menten constant against mammalian glutamate dehydrogenase (GDH); how it was run: as §1
[3] = test system: NC(=O)c1ccc[n+]([C@@H]2O[C@H](COP(=O)([O-])OP(=O)(O)OC[C@H]3O[C@@H](n4cnc5c(N)ncnc54)[C@H](O)[C@@H]3O)[C@@H](O)[C@H]2O)c1; assay: Michaelis-Menten constant against mammalian lactate dehydrogenase (LDH); conditions: Sus scrofa; how it was run: as §1

Glutamate dehydrogenase 1, mitochondrial (Bos taurus), P00366, sequence (P00366 whole entry): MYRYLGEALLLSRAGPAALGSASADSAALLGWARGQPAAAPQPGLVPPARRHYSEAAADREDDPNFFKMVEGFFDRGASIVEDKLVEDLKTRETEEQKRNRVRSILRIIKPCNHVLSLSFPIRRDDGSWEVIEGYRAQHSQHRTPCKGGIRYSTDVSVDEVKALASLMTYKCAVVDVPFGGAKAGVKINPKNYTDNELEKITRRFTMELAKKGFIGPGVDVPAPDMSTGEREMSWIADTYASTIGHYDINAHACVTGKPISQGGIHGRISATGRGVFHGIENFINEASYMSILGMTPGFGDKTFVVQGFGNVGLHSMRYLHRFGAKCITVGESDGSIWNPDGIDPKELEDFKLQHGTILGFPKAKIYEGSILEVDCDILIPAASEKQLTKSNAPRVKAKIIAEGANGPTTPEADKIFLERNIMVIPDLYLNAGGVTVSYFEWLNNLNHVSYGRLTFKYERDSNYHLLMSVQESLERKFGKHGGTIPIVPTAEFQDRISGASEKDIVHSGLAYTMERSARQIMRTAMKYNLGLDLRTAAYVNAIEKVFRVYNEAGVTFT

Km [1]: 32 µM
Compound: NC(=O)c1ccc[n+]([C@@H]2O[C@H](COP(=O)([O-])OP(=O)(O)OC[C@H]3O[C@@H](n4cnc5c(N)ncnc54)[C@H](O)[C@@H]3O)[C@@H](O)[C@H]2O)c1

Compound: Glutamate dehydrogenase 1, mitochondrial (Bos taurus), P00366
Km [2]: 30 µM

Compound: L-lactate dehydrogenase A chain (Homo sapiens) (from UniProt P00338)
Km [3]: 141 µM
